Source: PubChem BioAssay (The Scripps Research Institute Molecular Screening Center)
Most compounds without a hit are left out; they make up all but 1.8% or so of the library.
S1P2 ag – S1P2 receptor agonists, primary screen, cell-based. S1P2-expressing cell line, agonist reporter read-out. actives 0.46% (n = 97,000). activation, % at 4.5 µM. Sphingosine 1-phosphate receptor 2 (Homo sapiens), O95136; in the data active means activation above about 16%;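 further: 0% = vehicle low control and 100% = maximal reference agonist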
Target sequence (O95136 whole entry, looked up): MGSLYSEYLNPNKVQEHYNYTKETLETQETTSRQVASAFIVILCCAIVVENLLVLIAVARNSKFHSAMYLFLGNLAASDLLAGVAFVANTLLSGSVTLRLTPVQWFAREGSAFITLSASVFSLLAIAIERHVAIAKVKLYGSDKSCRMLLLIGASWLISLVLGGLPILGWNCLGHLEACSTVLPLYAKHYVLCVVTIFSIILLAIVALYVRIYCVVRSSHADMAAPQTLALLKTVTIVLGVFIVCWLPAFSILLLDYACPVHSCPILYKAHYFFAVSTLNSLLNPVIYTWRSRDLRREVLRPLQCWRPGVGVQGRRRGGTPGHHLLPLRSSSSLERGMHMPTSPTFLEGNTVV
Rev-RRE block – HIV-1 Rev-RRE binding inhibitors, primary screen, biochemical, FRET, protein-RNA interaction. P05866. Rev peptide-RRE RNA binding. inhibition, % at 8 µM. actives 0.79% (n = 97,000);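 active means inhibition above the screen-wide mean plus 3 SD, cut at about 35% in these data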;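 further: 0% = median DMSO wells and 100% = median Neomycin B control wells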
Target sequence (P05866 whole entry, looked up): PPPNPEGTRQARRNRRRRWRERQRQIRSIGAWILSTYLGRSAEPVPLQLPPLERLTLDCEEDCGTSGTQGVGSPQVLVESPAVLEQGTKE
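Test system: labelled RRE RNA duplex and labelled Rev peptide. Times: 5 min compound–RNA preincubation, then 15 min with peptide, 25 °C. Doses: single-dose 8 µM. Measured by: FRET, excitation 480 nm, emission 540 nm donor and 671 nm acceptor. Measure: % inhibition of FRET ratio versus controls.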
GALR2 antag – GALR2 antagonists in receptor-expressing cells, primary screen; Galanin receptor type 2 (Homo sapiens), O43603; antagonist mode; inhibition, % at 4 µM; actives 0.39% (n = 140,000); in the data active means inhibition above about 27%;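 further: cells stimulated with galanin 1-16 at roughly its EC80; 0% = agonist challenge control and 100% = basal control without agonist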
EphB4 ephrin blk – EphB4-ephrin-B2 interaction antagonists, primary screen, biochemical, TNYL-RAW peptide probe, fluorescence polarization | Ephrin type-B receptor 4 (Homo sapiens), P54760 | EphB4 LBD / TNYL-RAW-Alexa532 peptide | inhibition, % at 7 µM | actives 0.15% (n = 97,000);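 active means inhibition above the screen-wide mean inhibition plus 3 SD, cut at about 15% in these data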;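 further: 0% = DMSO wells and 100% = excess unlabeled TNYL-RAW peptide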
S1P2 antag – human S1P2 receptor antagonists, primary screen, cell-based; actives 0.21% (n = 97,000); inhibition, % at 5 µM; Sphingosine 1-phosphate receptor 2 (Homo sapiens), O95136; cell-based S1P2 antagonist assay, inhibition at 5 uM; in the data active means inhibition above about 45%;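 further: CRE beta-lactamase reporter cells expressing human S1P2 stimulated with S1P; 0% = agonist at EC80 alone and 100% = agonist plus reference antagonist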
GALR2 agonist – GALR2 receptor agonists, primary screen, cell-based. Galanin receptor type 2 (Homo sapiens), O43603. GALR2-expressing cells, agonist activation read-out. activation, % (test concentration not listed). actives 0.48% (n = 140,000); in the data active means activation above about 5%, passing the limit was not always enough;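 further: 0% = vehicle buffer wells and 100% = reference agonist at full effect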
* hit, by the source's call; x = not tested or not shown; [ ] = another dose, or the depositor's remark.

SMILES	S1P2 ag	Rev-RRE block	GALR2 antag	EphB4 ephrin blk	S1P2 antag	GALR2 agonist
N#C/C(=C\c1ccc(N2CCOCC2)c([N+](=O)[O-])c1)c1nc2ccccc2[nH]1	x	x	13	x	x	0
COc1cc(C)c(CNc2cccc(C)c2)cc1C	-5	8	-9	0	1	-3
CCOc1ccc(/C=N/Nc2cc(=O)n(C)c(=O)n2C)cc1	x	x	8	x	x	-1
COc1ccc(CN=Cc2[nH]c3ccc(Br)c(Cl)c3c2O)cc1	-5	125*[fluorescence artefact?]	10	13	22	-2
CCN(c1ccccc1)S(=O)(=O)c1ccc(C(=O)Oc2ccc(C(C)=O)cc2)cc1	x	x	1	x	x	-1
C/C(=N/NC(=O)c1ccncc1)c1cc2ccc(O)cc2oc1=O	x	x	-24	x	x	7.5*
COc1ccc(OC)c(NC(=O)CN(c2ccc(C)cc2)S(=O)(=O)c2c(C)noc2C)c1	-7	6	-10	0	-1	6.9*
C=CCn1c(-c2ccc(OC)cc2)nc2nc3ccccc3nc21	-1	17	-5	4	-15	-2
CC(C)c1ccc(-c2nc(N3CCCC3)nc3n[nH]c(N)c23)cc1	x	x	3	x	x	6.2*
CCCCCn1nc(-c2ccccc2)c2nc3ccccc3nc21	-8	90*[fluorescence artefact?]	5	6	22	-2
C=CCn1c(NCCO)nc2c1c(=O)n(C)c(=O)n2C	-5	56*	2	-5	18	-3
O=[N+]([O-])c1ccc(O)c(/C=N/Nc2ccccn2)c1	x	x	20	x	x	6.2*
COc1ccc2cnn(CCOc3cc(C)ccc3C(C)C)c(=O)c2c1OC	x	x	-2	x	x	-2
CN1CCc2c(sc3c2C(=O)NC(c2ccco2)N3)C1 (centres undefined)	1	28	-11	-6	2	2
COc1ccccc1N=c1oc2cc(O)ccc2cc1C(N)=O	45*	63*	-46	1	-34	20*
Cc1c(C(=O)N/N=C/c2ccc(N(C)C)cc2)[nH]c2ccc(Cl)cc12	x	x	4	x	x	6.4*
COc1cc(C)c(CNc2ccc(OC)c(OC)c2)cc1C	-4	40*	-1	-2	2	0
CCCc1nc(N)c(C#N)c(N)c1C#N	17*	5	-4	-10	-37	-1
COc1cc(/C=C/C(=O)c2c(O)cc(C)oc2=O)cc(OC)c1O	-1	38*	9	-9	-30	-2
O=C(CCN1C(=O)c2ccccc2C1=O)N1CCN(C2c3ccccc3-c3ccccc32)CC1	11	1	-4	4	4	-1
Cc1ccc(-c2ccc(C(=O)O)[nH]2)cc1	0	13	-11	16*	13	-2
COc1cc(/C=C/C(=O)NC(C)C)ccc1OCc1ccccc1	x	x	4	x	x	7.5*
Cc1ccc2c(CN3CCCc4ccccc43)cc(=O)oc2c1C	-5	57*	-2	2	6	-1
Cc1nn(-c2ccccc2)c(C)c1C(=O)OC/C(O)=C(\C#N)c1nc2ccccc2[nH]1	-3	40*	-8	1	-2	-1
Cc1ccc(NC(=S)N2CCN(c3ncccn3)CC2)c(C)c1	x	x	-2	x	x	0
SMILES	S1P2 ag	Rev-RRE block	GALR2 antag	EphB4 ephrin blk	S1P2 antag	GALR2 agonist
CNC1=C(N(C(C)=O)c2ccc(Br)cc2)C(=O)c2ccccc2C1=O	x	x	1	x	x	-1
COc1ccc(/C=N\N=C2/SC(CC(=O)O)C(=O)N2c2ccc(O)cc2)cc1OC (centres undefined)	x	x	2	x	x	-1
Cc1c(C(=O)Nc2ccc(OC(F)(F)F)cc2)sc2nc3n(c(=O)c12)CCC3	-4	9	15	1	58*	-1
CCCCc1ccc(NC(=O)COc2ccc(C(=O)Nc3ccccc3C)cc2)cc1	x	x	10	x	x	5.8*
CCCCOC(=O)c1ccc(-c2ccc(/C=N/NC(=S)NCC)o2)cc1	23*	3	-1	1	-38	6
COC(=O)Cc1c(C)c2ccc(OCC(=O)N3CCOCC3)cc2oc1=O	-3	2	-1	-7	3	-2
Cc1ccc2nc3c(cc(C#N)c(=O)n3CC3CCCO3)c(=O)n2c1 (centres undefined)	x	x	-5	x	x	6.8*
Cn1c(=O)[nH]c2ccc([N+](=O)[O-])nc21	x	x	-4	x	x	-1
CN(c1ccccc1)c1ccc(/C=C/[N+](=O)[O-])cc1	x	x	24	x	x	5.5*
O=C(c1ccccc1)c1ccc2ccccc2n1	-2	2	5	-5	9	-3
C=CCn1c(=N)c(C(=O)NCCCOC)cc2c(=O)n3cccc(C)c3nc21	14	12	-13	3	-26	5
CC(C(=O)O)N1C(=O)/C(=C/c2cccn2C)SC1=S (centres undefined)	x	x	-6	x	x	-1
CC(=O)Nc1ccc(OCC=C(Cl)Cl)cc1	-4	11	-4	16*	19	-1
CC1CCCC(NC(=O)C2CCCN2S(=O)(=O)c2cccc3nsnc23)C1C (centres undefined)	-4	10	-8	-5	-1	0
CC1SCCN1S(=O)(=O)c1ccc2ccccc2c1 (centres undefined)	-1	0	-12	-7	-24	0
N#C/C(=C/N1CCOCC1)c1ccccc1	-7	5	-15	0	7	-2
CC1=Nc2ccccc2/C1=C\c1nc(-c2ccccc2)oc1O	-3	54*	16	-2	0	-4
O=C(NCC1CCCO1)c1ccc(COc2ccccc2Br)cc1 (centres undefined)	x	x	-15	x	x	-1
COc1ccc(/C=C/c2nc3sc4c(c3c(=O)o2)CCC4)cc1	-3	2	3	-8	-15	-2
O=C(Cc1coc2ccc3ccccc3c12)N1CCCC1	25*	1	1	-6	-29	0
Cc1ccc(S(=O)(=O)NCC(=O)NCc2ccncc2)cc1	1	8	11	9	-4	-1
Cc1cc(C)c(C)c(S(=O)(=O)N2CCN(CC(=O)Nc3sccc3C#N)CC2)c1C	x	x	-12	x	x	0
N#C/C(=C\c1ccc(N2CCOCC2)o1)c1nc2ccccc2[nH]1	-5	136*[fluorescence artefact?]	26	-17	-15	-1
CC(=O)Nc1ccc(Nc2ncnc3c2cnn3-c2cccc(C)c2)cc1	-7	10	3	7	-7	-1
CO/N=C/c1ccc(Sc2ccccc2)c([N+](=O)[O-])c1	9	17	-13	-3	-19	-2
